{"source": "ChEMBL document CHEMBL4334554", "about": "“Structure-Guided Design of Substituted Biphenyl Butanoic Acid Derivatives as Neprilysin Inhibitors” (ACS Med Chem Lett, 2020)", "key": {"[1]": {"test": "Prodrug activation in rat"}, "Rattus norvegicus [2]": {"test_system": "Rattus norvegicus", "test": "In vivo inhibition of NEP in po dosed Sprague-Dawley rat assessed as increase in PANP level measured up to 8 hrs", "type": "functional, organism-based", "procedure,_shortened": "(§1)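 ANP potentiation model in conscious, chronically cannulated adult male Sprague–Dawley rats. Rats received an IV infusion of rat ANP to saturate the clearance receptors, so that ANP was removed mainly by NEP. The ethyl ester prodrug was then dosed orally. Blood was sampled at baseline and at intervals up to 8 h. Plasma ANP was read as % baseline, alongside parent plasma levels.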"}, "[3]": {"test": "Cmax in Sprague-Dawley rat at 3 mg/kg, po measured upto 24 hrs by HPLC-MS/MS analysis", "type": "ADME, organism-based", "set-up": "dose 3 mg/kg, route oral", "details": "in vivo"}, "[4]": {"test": "Oral bioavailability in Sprague-Dawley rat at 3 mg/kg measured upto 24 hrs by HPLC-MS/MS analysis", "type": "ADME, organism-based", "details": "in vivo"}, "[5]": {"test": "AUC (0 to 7 hrs) in Sprague-Dawley rat at 3 mg/kg, po measured upto 24 hrs by HPLC-MS/MS analysis", "type": "ADME, organism-based", "set-up": "time < 7 hr, dose 3 mg/kg, route oral", "details": "in vivo"}, "[6]": {"test": "Prodrug activation in monkey", "set-up": "species or system Macaca mulatta", "details": "rhesus monkey"}, "[7]": {"test": "Prodrug activation in dog", "set-up": "species or system Canis lupus familiaris"}, "[8]": {"test": "Clearance in monkey plasma", "type": "ADME, cell-free, Macaca mulatta", "details": "rhesus monkey"}, "[9]": {"test": "Apparent half life in monkey", "type": "ADME, Macaca mulatta", "details": "rhesus monkey, in vivo; read-out: t1/2(app) (converted)"}, "[10]": {"test": "Volume of distribution at steady state in Sprague-Dawley rat at 1 mg/kg, iv measured upto 24 hrs by HPLC-MS/MS analysis", "type": "ADME, organism-based", "details": "in vivo, read-out: Vdss"}, "[11]": {"test": "Clearance in dog plasma", "type": "ADME, cell-free, Canis lupus familiaris"}, "[12]": {"test": "Apparent half life in dog", "type": "ADME, Canis lupus familiaris", "details": "in vivo, read-out: t1/2(app) (converted)"}, "[13]": {"test": "Terminal half life in Sprague-Dawley rat at 1 mg/kg, iv measured upto 24 hrs by HPLC-MS/MS analysis", "type": "ADME, organism-based", "details": "in vivo, read-out: beta t1/2 (converted)"}, "[14]": {"test": "AUC (0 to 7 hrs) in Sprague-Dawley rat at 1 mg/kg, iv measured upto 24 hrs by HPLC-MS/MS analysis", "type": "ADME, organism-based", "set-up": "time < 7 hr, dose 1 mg/kg, route intravenous", "details": "in vivo"}, "[15]": {"test": "Clearance in Sprague-Dawley rat at 1 mg/kg, iv measured upto 24 hrs by HPLC-MS/MS analysis", "type": "ADME, organism-based", "details": "in vivo"}, "Rattus norvegicus [16]": {"test_system": "Rattus norvegicus", "test": "In vivo inhibition of NEP in Sprague-Dawley rat assessed as increase in PANP level at 30 mg/kg, po measured after 15 mins", "type": "functional, organism-based", "procedure,_shortened": "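Conscious, chronically cannulated adult male Sprague–Dawley rats received an IV infusion of rat ANP to saturate natriuretic peptide clearance receptors, so ANP elimination relied mainly on NEP. The ethyl ester prodrug was then given orally at 30 mg/kg. Blood was drawn at baseline before dosing and at intervals up to 8 h, and plasma ANP was expressed as % baseline, with parallel PK.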"}, "[17]": {"test": "Intrinsic clearance in human Hepatocyte assessed per million cells", "type": "ADME, cell-based", "details": "hepatocytes, read-out: CLH"}, "[18]": {"test": "Volume of distribution in Sprague-Dawley rat at 1 mg/kg, iv", "type": "ADME, organism-based", "details": "in vivo"}, "[19]": {"test": "Oral bioavailability in Sprague-Dawley rat at 3 mg/kg", "type": "ADME, organism-based", "details": "in vivo"}, "[20]": {"test": "Stability in human liver microsomes assessed as intrinsic clearance", "type": "ADME, Microsome", "details": "read-out: CLH"}, "[21]": {"test": "Stability in rat liver microsomes assessed as intrinsic clearance", "type": "ADME, Microsome", "details": "read-out: CLH"}, "[22]": {"test": "Plasma concentration in Sprague-Dawley rat at 30 mg/kg, po", "type": "ADME, organism-based", "details": "in vivo", "procedure,_shortened": "as §1"}, "[23]": {"test": "Half life in Sprague-Dawley rat at 1 mg/kg, iv", "type": "ADME, organism-based", "details": "in vivo"}, "[24]": {"test": "Clearance in Sprague-Dawley rat at 1 mg/kg, iv", "type": "ADME, organism-based", "details": "in vivo"}, "[25]": {"test": "Intrinsic clearance in rat Hepatocyte assessed per million cells", "type": "ADME, cell-based", "details": "hepatocytes, read-out: CLH"}}, "note": "Activity calls are given as the source filed them. The calls are words filed in the database; no cut-off is given here."}
{"compound": "CCOC(=O)C[C@@H](Cc1ccc(-c2cccc(Cl)c2)cc1)NC(=O)CCC(=O)O", "values": [{"measurement": "Activity", "setting": "[1]", "value": 99, "unit": "%"}, {"measurement": "inhibition", "setting": "Rattus norvegicus [2]", "value": "Dose-dependent effect"}, {"measurement": "Cmax", "setting": "[3]", "value": 12.6, "unit": "µM"}, {"measurement": "bioavailability", "setting": "[4]", "value": 42, "unit": "%"}, {"measurement": "AUC(0-t) at 7 h", "setting": "[5]", "value": 10.1, "unit": "µM·h"}, {"measurement": "Activity", "setting": "[6]", "value": 69, "unit": "%"}, {"measurement": "Activity", "setting": "[7]", "value": 5, "unit": "%"}]}
{"compound": "CCOC(=O)C[C@@H](Cc1ccc(-c2cc(Cl)ccc2OC)cc1)NC(=O)CCC(=O)O", "values": [{"measurement": "Cmax", "setting": "[3]", "value": 5.38, "unit": "µM"}, {"measurement": "bioavailability", "setting": "[4]", "value": 25, "unit": "%"}, {"measurement": "AUC(0-t) at 7 h", "setting": "[5]", "value": 5.63, "unit": "µM·h"}]}
{"compound": "O=C(O)CCC(=O)N[C@@H](CC(=O)O)Cc1ccc(-c2cccc(Cl)c2)cc1", "values": [{"measurement": "clearance", "setting": "[8]", "value": 3, "unit": "mL/min/kg"}, {"measurement": "half-life", "setting": "[9]", "value": 4, "unit": "h"}, {"measurement": "Vd", "setting": "[10]", "value": 0.1, "unit": "L/kg"}, {"measurement": "clearance", "setting": "[11]", "value": 29, "unit": "mL/min/kg"}, {"measurement": "half-life", "setting": "[12]", "value": 0.8, "unit": "h"}, {"measurement": "half-life", "setting": "[13]", "value": 0.8, "unit": "h"}, {"measurement": "AUC(0-t) at 7 h", "setting": "[14]", "value": 8.73, "unit": "µM·h"}, {"measurement": "clearance", "setting": "[15]", "value": 5, "unit": "mL/min/kg"}]}
{"compound": "CCOC(=O)[C@H](C)C[C@@H](Cc1ccc(-c2ccccc2)cc1)NC(=O)CCC(=O)O", "values": [{"measurement": "inhibition", "setting": "Rattus norvegicus [16]", "value": "Active"}]}
{"compound": "O=C(O)CCC(=O)N[C@@H](CC(=O)O)Cc1ccc(-c2ccccc2)cc1", "values": [{"measurement": "hepatocyte CLint", "setting": "[17]", "value": 0.68, "unit": "µL/min/1e6 cells"}, {"measurement": "Vd", "setting": "[18]", "value": 0.2, "unit": "L/kg"}, {"measurement": "bioavailability", "setting": "[19]", "value": 66, "unit": "%"}, {"measurement": "inhibition", "setting": "Rattus norvegicus [16]", "value": "Active"}, {"measurement": "microsomal CLint", "setting": "[20]", "value": "< 3.42", "unit": "µL/min/mg"}, {"measurement": "microsomal CLint", "setting": "[21]", "value": "< 3.42", "unit": "µL/min/mg"}, {"measurement": "concentration", "setting": "[22]", "value": "> 2", "unit": "µM"}, {"measurement": "half-life", "setting": "[23]", "value": 2.5, "unit": "h"}, {"measurement": "clearance", "setting": "[24]", "value": 11, "unit": "mL/min/kg"}, {"measurement": "hepatocyte CLint", "setting": "[25]", "value": 2.1, "unit": "µL/min/1e6 cells"}]}
{"compound": "COc1ccc(Cl)cc1-c1ccc(C[C@H](CC(=O)O)NC(=O)CCC(=O)O)cc1", "values": [{"measurement": "Vd", "setting": "[10]", "value": 0.1, "unit": "L/kg"}, {"measurement": "half-life", "setting": "[13]", "value": 1, "unit": "h"}, {"measurement": "AUC(0-t) at 7 h", "setting": "[14]", "value": 8.1, "unit": "µM·h"}, {"measurement": "clearance", "setting": "[15]", "value": 5, "unit": "mL/min/kg"}]}
